Measured values published in ChEMBL document CHEMBL1153431, “Potent inhibitors of pro-inflammatory cytokine production produced by a marine-derived bacterium” (J Med Chem, 2009).

Tests used:
[1] = Inhibition of pro-inflammatory cytokine IL5 production in ovalbumin-stimulated BALB/c mouse TH2 cells after 48 hrs by sandwich-ELISA; format: functional, cell-based; conditions: TH2, 48 h
Outline: (§1)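 Splenocytes from female Balb-C mice (6-8 weeks) immunized subcutaneously weekly for four weeks with 25 µg OVA adsorbed to 1 mg alum in PBS. Cells in RPMI-1640 at 1.3 × 10^6 cells/mL, given compound in DMSO plus OVA allergen; DMSO and DMSO+OVA replicate wells as controls. After 48 h incubation, supernatant cytokine measured by colorimetric sandwich ELISA.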

[2] = Inhibition of pro-inflammatory cytokine IL13 production in ovalbumin-stimulated BALB/c mouse TH2 cells after 48 hrs by sandwich-ELISA; format: functional, cell-based; conditions: TH2, 48 h; outline: as §1
[3] = Cytotoxicity against BALB/c mouse TH2 cells after 48 hrs by Trypan blue assay; format: cell-based; conditions: read-out: LD50
Outline: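 Splenocytes from OVA/alum-immunized female Balb-C mice (6-8 weeks) in RPMI-1640 at 1.3 × 10^6 cells/mL, exposed to compound in DMSO with OVA allergen for 48 h. Adherent cells stained with trypan blue and counted visually on a hemocytometer to assess viability.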

[4] = Inhibition of pro-inflammatory cytokine IL5 production in ovalbumin-stimulated BALB/c mouse TH2 cells at 5 nM after 48 hrs by sandwich-ELISA relative to control; format: functional; set-up: scale not given: the % may be the effect or the level left
Outline: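 Splenocytes from female BALB/c mice (6-8 weeks) were used, taken after weekly subcutaneous immunisation for 4 weeks with 25 µg OVA on 1 mg alum in PBS. Cells were held at 1.3 × 10^6 cells/mL in RPMI-1640 and given compound in DMSO plus OVA for 48 h. Controls were DMSO ± OVA wells. Supernatant IL-5 was read by colorimetric sandwich ELISA.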

[5] = Inhibition of pro-inflammatory cytokine IL1 production in ovalbumin-stimulated BALB/c mouse APC at 10 nM after 48 hrs by sandwich-ELISA relative to control; format: functional; set-up: scale not given: the % may be the effect or the level left; outline: as §1
[6] = Inhibition of pro-inflammatory cytokine TNFalpha production in ovalbumin-stimulated BALB/c mouse APC at 10 nM after 48 hrs by sandwich-ELISA relative to control; format: functional; set-up: scale not given: the % may be the effect or the level left; outline: as §1
[7] = Therapeutic index, ratio of LD50 for BALB/c mouse TH2 cells to IC50 for pro-inflammatory cytokine production in BALB/c mouse TH2 cells; format: cell-based; conditions: read-out: TI
Outline: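 Splenocytes came from OVA/alum-immunised female BALB/c mice (25 µg OVA s.c. weekly for 4 weeks) and were held at 1.3 × 10^6 cells/mL in RPMI-1640. They were exposed to compound in DMSO with OVA for 48 h, with DMSO ± OVA control wells. Cytokines in the supernatant were measured by sandwich ELISA. Viability of adherent cells was scored by trypan blue hemocytometer counting.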

| Compound | IC50 [1] [nM] | IC50 [2] [nM] | CC50 at 48 h [3] [nM] | Activity [4] [%] | Activity [5] [%] | Activity [6] [%] | selectivity ratio [7] |
| --- | --- | --- | --- | --- | --- | --- | --- |
| CCCC[C@H]1C(=O)O[C@H](C)[C@H](NC(=O)c2cccc(NC=O)c2O)C(=O)O[C@@H](C)[C@@H]1OC(=O)c1ccccc1 [SPLENOCIN E] | 16.6 | 15.9 | > 570 |  |  |  |  |
| CCCCC[C@H]1C(=O)O[C@H](C)[C@H](NC(=O)c2cccc(NC=O)c2O)C(=O)O[C@@H](C)[C@@H]1OC(=O)c1ccccc1 [SPLENOCIN F] | 9.4 | 6.8 | > 560 |  |  |  |  |
| CC[C@H]1C(=O)O[C@H](C)[C@H](NC(=O)c2cccc(NC=O)c2O)C(=O)O[C@@H](C)[C@@H]1OC(=O)c1ccccc1 [SPLENOCIN D] | 47.9 | 43.7 | > 550 |  |  |  |  |
| C[C@@H]1C[C@H]2[C@@H]3CCC4=CC(=O)C=C[C@]4(C)[C@@]3(F)[C@@H](O)C[C@]2(C)[C@@]1(O)C(=O)CO [DEXAMETHASONE] | 5 | 5 | > 7100 | >80 |  |  |  |
| CC(C)C(=O)O[C@H]1[C@H](C)OC(=O)[C@@H](NC(=O)c2cccc(NC=O)c2O)[C@@H](C)OC(=O)[C@@H]1Cc1ccccc1 [SPLENOCIN B] | 1.8 | 1.6 | > 1700 | >80 | 85 | 75 | > 500 |
| CCCCCC[C@H]1C(=O)O[C@H](C)[C@H](NC(=O)c2cccc(NC=O)c2O)C(=O)O[C@@H](C)[C@@H]1OC(=O)c1ccccc1 [SPLENOCIN G] | 5 | 5.2 | > 550 |  | 85 | 75 |  |
| CCC(C)C(=O)O[C@H]1[C@H](C)OC(=O)[C@@H](NC(=O)c2cccc(NC=O)c2O)[C@@H](C)OC(=O)[C@@H]1Cc1ccccc1 (some centres undefined) [SPLENOCIN C] | 6.7 | 7.3 | > 560 |  |  |  |  |
| C[C@@H]1OC(=O)[C@@H](NC(=O)c2cccc(NC=O)c2O)[C@@H](C)OC(=O)[C@H](Cc2ccccc2)[C@H]1OC(=O)c1ccccc1 [SPLENOCIN I] | 15.8 | 15.2 | > 540 |  |  |  |  |
| CC(=O)O[C@H]1[C@H](C)OC(=O)[C@@H](NC(=O)c2cccc(NC=O)c2O)[C@@H](C)OC(=O)[C@@H]1Cc1ccccc1 [SPLENOCIN A] | 3.1 |  | > 1800 |  |  |  |  |
| CCCCC(C)C[C@H]1C(=O)O[C@H](C)[C@H](NC(=O)c2cccc(NC=O)c2O)C(=O)O[C@@H](C)[C@@H]1OC(=O)c1ccccc1 (some centres undefined) [SPLENOCIN H] | 4.3 | 5.1 | > 1600 |  |  |  |  |
| C[C@@H]1OC(=O)[C@@H](NC(=O)c2cccc(NC=O)c2O)[C@@H](C)OC(=O)[C@H](Cc2ccccc2)[C@H]1O [SPLENOCIN J] | 1020 | 826 | > 6000 |  |  |  |  |
